Among the data in ChEMBL document CHEMBL1153852, “Steroidal lactones as inhibitors of 17beta-hydroxysteroid dehydrogenase type 5: chemical synthesis, enzyme inhibitory activity, and assessment of estrogenic and androgenic activities” (Eur J Med Chem, 2009) are Activity and inhibition values, retold here.

The target of assay [1] is T1, Estrogen receptor (Rattus norvegicus) (UniProt P06211).
T1 sequence (whole entry): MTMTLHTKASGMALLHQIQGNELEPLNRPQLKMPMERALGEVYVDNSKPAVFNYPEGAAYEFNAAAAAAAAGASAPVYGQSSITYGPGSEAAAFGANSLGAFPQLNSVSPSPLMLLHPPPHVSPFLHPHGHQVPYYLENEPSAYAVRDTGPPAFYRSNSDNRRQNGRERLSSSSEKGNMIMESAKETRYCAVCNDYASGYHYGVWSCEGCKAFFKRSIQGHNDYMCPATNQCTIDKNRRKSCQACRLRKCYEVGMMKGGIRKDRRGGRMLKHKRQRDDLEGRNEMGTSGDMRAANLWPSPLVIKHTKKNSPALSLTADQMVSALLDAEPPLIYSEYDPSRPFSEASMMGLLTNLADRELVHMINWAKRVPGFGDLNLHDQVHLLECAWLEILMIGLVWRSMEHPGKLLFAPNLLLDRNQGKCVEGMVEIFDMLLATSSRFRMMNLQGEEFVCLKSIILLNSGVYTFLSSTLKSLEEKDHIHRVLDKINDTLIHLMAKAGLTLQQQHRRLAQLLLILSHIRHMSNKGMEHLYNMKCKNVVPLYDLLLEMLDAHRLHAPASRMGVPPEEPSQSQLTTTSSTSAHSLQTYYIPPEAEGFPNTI
The assay is described as follows: Binding affinity to rat uterus estrogen receptor at 0.1 uM.

The target of assay [2] is T2, Progesterone receptor (Rattus norvegicus) (UniProt Q63449).
T2 sequence (whole entry): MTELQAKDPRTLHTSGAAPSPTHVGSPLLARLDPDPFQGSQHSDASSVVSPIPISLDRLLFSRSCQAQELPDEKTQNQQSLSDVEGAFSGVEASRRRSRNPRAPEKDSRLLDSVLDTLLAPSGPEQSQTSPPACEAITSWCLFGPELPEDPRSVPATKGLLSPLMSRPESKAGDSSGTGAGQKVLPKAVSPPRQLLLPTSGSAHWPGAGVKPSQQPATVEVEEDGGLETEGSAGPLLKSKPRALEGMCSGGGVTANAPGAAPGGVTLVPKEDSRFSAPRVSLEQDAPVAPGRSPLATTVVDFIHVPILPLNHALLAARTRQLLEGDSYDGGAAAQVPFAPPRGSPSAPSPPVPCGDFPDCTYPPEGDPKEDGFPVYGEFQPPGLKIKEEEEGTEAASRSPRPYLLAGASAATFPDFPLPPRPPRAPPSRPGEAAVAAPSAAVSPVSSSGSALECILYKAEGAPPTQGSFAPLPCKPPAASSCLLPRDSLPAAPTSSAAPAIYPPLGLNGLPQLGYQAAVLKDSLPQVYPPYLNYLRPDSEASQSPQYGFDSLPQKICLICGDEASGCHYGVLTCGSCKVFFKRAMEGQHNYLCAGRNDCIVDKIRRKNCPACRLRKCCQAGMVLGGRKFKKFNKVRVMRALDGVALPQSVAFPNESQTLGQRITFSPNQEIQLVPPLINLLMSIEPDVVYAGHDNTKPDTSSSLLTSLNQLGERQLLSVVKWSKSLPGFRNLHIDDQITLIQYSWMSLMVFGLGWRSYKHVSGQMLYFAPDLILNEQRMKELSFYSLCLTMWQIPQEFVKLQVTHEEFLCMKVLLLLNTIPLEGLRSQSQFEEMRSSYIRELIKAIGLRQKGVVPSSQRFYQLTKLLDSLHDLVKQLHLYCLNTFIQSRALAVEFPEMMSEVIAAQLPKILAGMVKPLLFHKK
Briefly: Binding affinity to rat uterus progesterone receptor at 10 uM.

For assay [3], the target named is T3, Glucocorticoid receptor (Rattus norvegicus) (UniProt P06536).
T3 sequence (whole entry): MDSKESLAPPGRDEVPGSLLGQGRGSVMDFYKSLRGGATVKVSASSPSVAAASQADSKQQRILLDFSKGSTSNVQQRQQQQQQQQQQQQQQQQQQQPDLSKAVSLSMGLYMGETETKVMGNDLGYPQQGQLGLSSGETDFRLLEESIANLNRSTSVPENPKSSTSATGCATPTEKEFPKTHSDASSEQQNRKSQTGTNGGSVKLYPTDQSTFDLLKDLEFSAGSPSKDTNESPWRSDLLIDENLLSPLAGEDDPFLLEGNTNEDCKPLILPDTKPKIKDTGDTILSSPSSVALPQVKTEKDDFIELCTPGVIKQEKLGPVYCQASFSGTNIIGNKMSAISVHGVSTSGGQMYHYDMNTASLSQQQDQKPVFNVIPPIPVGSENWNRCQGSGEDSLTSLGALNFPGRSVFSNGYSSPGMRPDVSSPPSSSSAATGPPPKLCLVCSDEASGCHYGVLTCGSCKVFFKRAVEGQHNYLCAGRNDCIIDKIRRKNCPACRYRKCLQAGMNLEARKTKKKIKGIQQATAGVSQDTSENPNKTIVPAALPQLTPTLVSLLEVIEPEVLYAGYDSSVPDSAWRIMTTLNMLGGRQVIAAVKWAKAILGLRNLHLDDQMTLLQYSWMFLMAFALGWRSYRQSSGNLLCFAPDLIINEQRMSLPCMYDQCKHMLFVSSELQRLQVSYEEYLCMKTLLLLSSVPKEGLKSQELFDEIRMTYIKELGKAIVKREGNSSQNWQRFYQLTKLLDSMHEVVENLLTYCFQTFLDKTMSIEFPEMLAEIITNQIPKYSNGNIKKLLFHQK
Briefly: Binding affinity to rat liver glucocorticoid receptor at 0.1 uM. In outline: (§1)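 Rat liver glucocorticoid receptor competitive binding, reported as % binding. Bound and free steroid are separated by dextran-coated charcoal adsorption instead of protamine sulfate precipitation.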

Assay [4] has as its target T3, Glucocorticoid receptor (Rattus norvegicus). Briefly: Binding affinity to rat liver glucocorticoid receptor at 10 uM. In short, it runs like this: as §1
The target in assay [5] is T4, 17-beta-hydroxysteroid dehydrogenase type 1 (Homo sapiens) (UniProt P14061).
T4 sequence (whole entry): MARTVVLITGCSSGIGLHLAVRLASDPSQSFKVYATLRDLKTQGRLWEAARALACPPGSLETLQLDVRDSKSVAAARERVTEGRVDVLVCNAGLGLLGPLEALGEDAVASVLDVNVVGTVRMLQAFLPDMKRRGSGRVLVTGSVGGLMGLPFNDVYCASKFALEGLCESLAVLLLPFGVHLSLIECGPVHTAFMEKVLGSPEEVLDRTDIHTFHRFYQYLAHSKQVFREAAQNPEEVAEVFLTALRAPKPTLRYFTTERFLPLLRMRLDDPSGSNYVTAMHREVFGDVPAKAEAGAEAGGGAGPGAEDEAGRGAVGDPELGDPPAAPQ
Briefly: Inhibition of human 17beta-HSD1 expressed in HEK293 cells assessed as enzyme-mediated transformation of [14C]-E1 in to [14C]-E2 at 1 uM. The assay is classed as cell-based.

Assay [6] deals with T1, Estrogen receptor (Rattus norvegicus). The assay is described as follows: Binding affinity to rat uterus estrogen receptor at 1 uM.
Assay [7] addresses T2, Progesterone receptor (Rattus norvegicus). Briefly: Binding affinity to rat uterus progesterone receptor at 0.01 uM.

On to `CC1(C)CC[C@@]2(CC[C@H]3[C@@H]4CCc5cc(O)ccc5[C@H]4CC[C@@]32C)OC1=O`, for which the Activity in assay [1] was 10%; in assay [2], 35%; in assay [3], 0%; in assay [4], 24%.

In general, inhibition refers to the percentage by which the read-out fell short of the control. Take `CC1(C)CC[C@@]2(CC[C@H]3[C@@H]4CCc5ccccc5[C@H]4CC[C@@]32C)OC1=O`: in assay [5], the inhibition came out at 50%. Further, the Activity in assay [6] and in assay [7] was 0% in each case.
